Experimental data reported in ChEMBL document CHEMBL4196141, “Improved Antibacterial Activity of the Marine Peptide N6 against Intracellular Salmonella Typhimurium by Conjugating with the Cell-Penetrating Peptide Tat11 via a Cleavable Linker” (J Med Chem, 2018).
The source made the active and inactive calls. No cut-off for these calls is given here. Positions of bridges follow the written chain, without caps; N, C: chain ends. Residues, ends and D or L forms follow the SMILES beside them.

Experiments:
Salmonella typhimurium [1] = experiment: Bactericidal activity against 2 hrs-gentamicin pre-exposed Salmonella typhimurium ATCC 14028 assessed as reduction colony forming units at 50 uM incubated for 10 hrs; type: functional, Salmonella enterica subsp. enterica serovar Typhimurium
In short: (§1)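 Macrophage protection assay. RAW264.7 cells (5 × 10^4/well, 24 h) were infected with S. Typhimurium ATCC14028 at MOI 10 for 1 h in DMEM/10% FBS, exposed to 100 µg/mL gentamicin for 2 h at 37 °C, and PBS-washed. Peptides in DMEM/10% FBS were added for 10 h. Cells were lysed with 0.1% Triton X-100 and CFU plated; log10 CFU reduction versus untreated cells. Three replicates; two independent experiments; one-way ANOVA with Tukey.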

[2] = Induction of hemolysis in mouse RBC at 100 uM incubated for 1 hrs at 37 degC; type: cell-based, Erythrocyte; conditions: red blood cells (erythrocytes), read-out: Activity
In short: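 Fresh mouse erythrocytes were washed three times in 0.9% NaCl, and an 8% suspension was incubated with peptide (2-fold dilutions, 100 to 0.3125 µM) for 1 h at 37 °C. Released hemoglobin was read at 540 nm. 1% Triton X-100 defined 100% lysis; polymyxin served as positive control and NaCl as negative.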

Salmonella typhimurium [3] = experiment: Antibacterial activity against Salmonella typhimurium ATCC 14028 infected in ICR mouse model of peritonitis assessed as reduction colony forming units in total peritoneal fluids at 1 umol/kg, ip dosed at 2 hrs post infection and measured after 10 hrs post dose; type: functional, Salmonella enterica subsp. enterica serovar Typhimurium
In short: (§2)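 Six-week-old female ICR mice (six per group) received ip S. Typhimurium ATCC14028 (5 × 10^5 CFU, 0.5 mL). Peptide was given ip 2 h post-infection and mice were killed 10 h after treatment. Peritoneum was lavaged with 5 mL ice-cold PBS and total CFU counted. For intracellular CFU, pelleted cells were treated with 100 µg/mL gentamicin for 1 h at 37 °C, washed, lysed and plated. PBS served as negative control, ciprofloxacin as positive.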

Salmonella typhimurium [4] = experiment: Antibacterial activity against Salmonella typhimurium ATCC 14028 infected in ICR mouse model of peritonitis assessed as reduction colony forming units in intracellular fluids at 1 umol/kg, ip dosed at 2 hrs post infection and measured after 10 hrs post dose; type: functional, Salmonella enterica subsp. enterica serovar Typhimurium; in short: as §2
Salmonella typhimurium [5] = experiment: Bactericidal activity against 2 hrs-gentamicin pre-exposed Salmonella typhimurium ATCC 14028 assessed as reduction colony forming units at 50 uM incubated for 10 hrs relative to marine peptide N6; type: functional, Salmonella enterica subsp. enterica serovar Typhimurium; design: scale not given: the % may be the effect or the level left; in short: as §1
Salmonella typhimurium [6] = experiment: Antibacterial activity against Salmonella typhimurium ATCC 14028 assessed as microbial inhibition zone pretreated for 1 hr at 4 to 100 degC by inhibition zone assay; conditions: Salmonella enterica subsp. enterica serovar Typhimurium
Salmonella typhimurium [7] = experiment: Antibacterial activity against Salmonella typhimurium ATCC 14028 infected in ICR mouse model of peritonitis assessed as mouse survival at 2 umol/kg, ip dosed at 0.5 and 8 hrs post infection and measured daily for 7 days
[8] = Drug internalization in mouse RAW264.7 using FITC-labeled compound at 2 uM pre-incubated for 1 hr with clathrin-mediated endocytosis inhibitor chlorpromazine followed by compound addition and subsequent incubation for 2 hrs by flow cytometry; type: ADME, cell-based; conditions: raw264.7, 2 h
In short: (§3)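 RAW264.7 cells were pretreated 1 h at 37 °C with 3 mM amiloride, 20 µM nocodazole, 6 µg/mL chlorpromazine or 5 mM MβCD. FITC-labeled peptide was then added for 2 h at 37 °C. Extracellular fluorescence was quenched with 0.4% Trypan blue and intracellular fluorescence read by flow cytometry against an untreated control.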

[9] = Drug internalization in mouse RAW264.7 using FITC-labeled compound at 2 uM pre-incubated for 1 hr with lipid rafts disruptor methyl-beta-cyclodextrin followed by compound addition and subsequent incubation for 2 hrs by flow cytometry; type: ADME, cell-based; conditions: raw264.7, 2 h; in short: as §3

Row | Compound | Activity (Salmonella typhimurium [1]) | hemolysis at 1 h, 100 µM [2] | Activity (Salmonella typhimurium [3]) | Activity (Salmonella typhimurium [4]) | Activity (Salmonella typhimurium [5]) | Activity (Salmonella typhimurium [6]) | Activity (Salmonella typhimurium [7]) | Drug uptake [8] | Drug uptake [9]
1 | CC(C)[C@@H]1NC(=O)CNC(=O)[C@H](CC(N)=O)NC(=O)[C@H](CCCNC(=N)N)NC(=O)[C@H](Cc2ccc(O)cc2)NC(=O)[C@H](C(C)C)NC(=O)[C@@H](NC(=O)[C@@H](NC(=O)[C@H](CC(N)=O)NC(=O)[C@H](Cc2c[nH]c3ccccc23)NC(=O)[C@H](C)NC(=O)[C@H](Cc2ccccc2)NC(=O)CN)C(C)C)CSSC[C@@H](C(=O)N[C@@H](Cc2cnc[nH]2)C(=O)N[C@@H](CCCNC(=N)N)C(=O)N[C@@H](CCCNC(=N)N)C(=O)N[C@@H](C)C(=O)N[C@@H](CC(N)=O)C(N)=O)NC(=O)[C@H](C(C)C)NC(=O)[C@H](CCCNC(=N)N)NC1=O (H-GFAWNVCVYRNGVRVCHRRAN-NH2; disulfide 7-16) | 3.13 log10CFU | 2.05% | 3.04 log10CFU | 2.22 log10CFU | 97.6% | Active | 100% | Active | Active
2 | CC(C)[C@H](NC(=O)CCCCCN1C(=O)CC(SC[C@H](N)C(=O)N[C@@H](Cc2ccc(O)cc2)C(=O)NCC(=O)N[C@@H](CCCNC(=N)N)C(=O)N[C@@H](CCCCN)C(=O)N[C@@H](CCCCN)C(=O)N[C@@H](CCCNC(=N)N)C(=O)N[C@@H](CCCNC(=N)N)C(=O)N[C@@H](CCC(N)=O)C(=O)N[C@@H](CCCNC(=N)N)C(=O)N[C@@H](CCCNC(=N)N)C(=O)N[C@@H](CCCNC(=N)N)C(=O)O)C1=O)C(=O)N[C@@H](CCCNC(N)=O)C(=O)Nc1ccc(COC(=O)NCC(=O)N[C@@H](Cc2ccccc2)C(=O)N[C@@H](C)C(=O)N[C@@H](Cc2c[nH]c3ccccc23)C(=O)N[C@@H](CC(N)=O)C(=O)N[C@H](C(=O)N[C@H]2CSSC[C@@H](C(=O)N[C@@H](Cc3cnc[nH]3)C(=O)N[C@@H](CCCNC(=N)N)C(=O)N[C@@H](CCCNC(=N)N)C(=O)N[C@@H](C)C(=O)N[C@@H](CC(N)=O)C(=O)O)NC(=O)[C@H](C(C)C)NC(=O)[C@H](CCCNC(=N)N)NC(=O)[C@H](C(C)C)NC(=O)CNC(=O)[C@H](CC(N)=O)NC(=O)[C@H](CCCNC(=N)N)NC(=O)[C@H](Cc3ccc(O)cc3)NC(=O)[C@H](C(C)C)NC2=O)C(C)C)cc1 (stereo partly specified) | 2.06 log10CFU | 3.81% | 1.87 log10CFU | 1.39 log10CFU | 76.2% | – | – | Not Active | Active
